Results as given in ChEMBL document CHEMBL1806410, “Design and synthesis of pyridine-substituted itraconazole analogues with improved antifungal activities, water solubility and bioavailability” (Bioorg Med Chem Lett, 2011).
Converted amounts (≈) assume the structure as drawn.

Experiments:
[1] = test system: Cryptococcus neoformans; test: Antifungal activity against Cryptococcus neoformans JLC 50123 by broth microdilution method; type: functional
Outline: (§1)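 MICs were determined by broth microdilution following NCCLS guidelines (M38-P for filamentous fungi). The panel covered four yeast species and two Aspergillus species, with two strains per species. Itraconazole served as positive control.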

[2] = test system: Aspergillus fumigatus; test: Antifungal activity against Aspergillus fumigatus JLC 30883 by broth microdilution method; type: functional; outline: as §1
[3] = Tmax in rat at 10 mg/kg, po administered as single dose; type: ADME, organism-based; set-up: dose 10 mg/kg, route oral; settings: in vivo
Outline: (§2)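 Rats received a single dose of compound, either oral (10 mg/kg) or intravenous (10, 5 or 2.5 mg/kg). Plasma levels were followed, and the reported parameters were Cmax, Tmax, AUC0–t, half-life, clearance and bioavailability (F).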

[4] = Half life in rat at 10 mg/kg, po administered as single dose; type: ADME, organism-based; set-up: dose 10 mg/kg, route oral; settings: in vivo; outline: as §2
[5] = test system: Aspergillus flavus; test: Antifungal activity against Aspergillus flavus JLC 30784 by broth microdilution method; type: functional; outline: as §1
[6] = test system: Aspergillus fumigatus; test: Antifungal activity against Aspergillus fumigatus JLC 30506 by broth microdilution method; type: functional; outline: as §1
[7] = test system: Aspergillus flavus; test: Antifungal activity against Aspergillus flavus JLC 40437 by broth microdilution method; type: functional; outline: as §1
[8] = test system: Pichia kudriavzevii; test: Antifungal activity against Candida krusei JLC 30386 by broth microdilution method; type: functional; outline: as §1
[9] = AUC (0 to t) in rat at 10 mg/kg, iv administered as single dose; type: ADME, organism-based; set-up: dose 10 mg/kg, route intravenous; settings: plasma; outline: as §2
[10] = Clearance in rat at 10 mg/kg, iv administered as single dose; type: ADME, organism-based; set-up: dose 10 mg/kg, route intravenous; settings: in vivo; outline: as §2
[11] = test system: Candida parapsilosis; test: Antifungal activity against Candida parapsilosis JLC 30275 by broth microdilution method; type: functional; settings: Lodderomyces parapsilosis; outline: as §1
[12] = Half life in rat at 10 mg/kg, iv administered as single dose; type: ADME, organism-based; set-up: dose 10 mg/kg, route intravenous; settings: in vivo; outline: as §2
[13] = Solubility of the compound in water at pH 1.2; type: physicochemical
[14] = Solubility of the compound in water at pH 7.4; type: physicochemical; settings: buffer, BLD = below limit of detection
[15] = test system: Candida albicans; test: Antifungal activity against Candida albicans JLC 30364 by broth microdilution method; type: functional; outline: as §1
[16] = Oral bioavailability in rat at 10 mg/kg, administered as single dose; type: ADME, organism-based; settings: in vivo; outline: as §2
[17] = test system: Pichia kudriavzevii; test: Antifungal activity against Candida krusei JLC 30366 by broth microdilution method; type: functional; outline: as §1
[18] = test system: Candida parapsilosis; test: Antifungal activity against Candida parapsilosis JLC 30365 by broth microdilution method; type: functional; settings: Lodderomyces parapsilosis; outline: as §1
[19] = AUC (0 to t) in rat at 10 mg/kg, po administered as single dose; type: ADME, organism-based; set-up: dose 10 mg/kg, route oral; settings: plasma; outline: as §2
[20] = test system: Candida albicans; test: Antifungal activity against Candida albicans JLC 31374 by broth microdilution method; type: functional; outline: as §1
[21] = test system: Cryptococcus neoformans; test: Antifungal activity against Cryptococcus neoformans JLC 50122 by broth microdilution method; type: functional; outline: as §1
[22] = Cmax in rat at 10 mg/kg, po administered as single dose; type: ADME, organism-based; set-up: dose 10 mg/kg, route oral; settings: in vivo; outline: as §2
[23] = AUC (0 to t) in rat at 5 mg/kg, iv administered as single dose; type: ADME, organism-based; set-up: dose 5 mg/kg, route intravenous; settings: plasma; outline: as §2
[24] = Half life in rat at 5 mg/kg, iv administered as single dose; type: ADME, organism-based; set-up: dose 5 mg/kg, route intravenous; settings: in vivo; outline: as §2
[25] = Clearance in rat at 5 mg/kg, iv administered as single dose; type: ADME, organism-based; set-up: dose 5 mg/kg, route intravenous; settings: in vivo; outline: as §2
[26] = AUC (0 to t) in rat at 2.5 mg/kg, iv administered as single dose; type: ADME, organism-based; set-up: dose 2.5 mg/kg, route intravenous; settings: plasma
Outline: (§3)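 Rats received a single iv dose. Drug levels were measured in plasma. Parameters came from the plasma concentration–time data: AUC over 0–t in ng h/mL, clearance (CL) in L/h/kg, and half-life in h.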

[27] = Clearance in rat at 2.5 mg/kg, iv administered as single dose; type: ADME, organism-based; set-up: dose 2.5 mg/kg, route intravenous; settings: in vivo; outline: as §3
[28] = Half life in rat at 2.5 mg/kg, iv administered as single dose; type: ADME, organism-based; set-up: dose 2.5 mg/kg, route intravenous; settings: in vivo; outline: as §3
[29] = test system: Salmonella typhimurium; test: Mutagenic activity in Salmonella Typhimurium assessed as number of revertants colonies after 48 hrs by Ames test; type: toxicity, organism-based; settings: salmonella enterica subsp. enterica serovar typhimurium
Outline: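 Plate incorporation protocol without S9 mix. About 10^9 bacterial cells in culture medium were mixed with test compound in DMSO and poured onto hardened agar, in triplicate plates. Plates were incubated at 37 °C for 48 h, then revertant colonies were counted and reported as mean ± standard deviation.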

[30] = Acute toxicity in po dosed ICR mouse assessed as mortality after 10 days; type: organism-based; settings: in vivo
Outline: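 Single oral dose on day 0 at 100, 144, 207, 299, 430 or 619 mg/kg. Animals were watched continuously for 10 days, recording deaths and signs of toxicity. LD50 was calculated by a modified Kaber method.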

| Compound | MIC [1] [µg/mL] | MIC [2] [µg/mL] | Tmax [3] [h] | half-life [4] [h] | MIC [5] [µg/mL] | MIC [6] [µg/mL] | MIC [7] [µg/mL] | MIC [8] [µg/mL] | AUC(0-t) [9] [ng·h/mL] | clearance [10] [mL/min/kg] | MIC [11] [µg/mL] | solubility ([13]; water, read-out: solubility) [µg/mL] | MIC [15] [µg/mL] | bioavailability [16] [%] | MIC [17] [µg/mL] | MIC [18] [µg/mL] | AUC(0-t) [19] [ng·h/mL] | MIC [20] [µg/mL] | MIC [21] [µg/mL] | Cmax [22] [ng/mL] | also measured |
| --- | --- | --- | --- | --- | --- | --- | --- | --- | --- | --- | --- | --- | --- | --- | --- | --- | --- | --- | --- | --- | --- |
| CC(C)n1ncn(-c2ccc(N3CCN(c4ccc(OC[C@H]5CO[C@](Cn6cncn6)(c6ccc(F)cc6F)O5)cc4)CC3)nc2)c1=O | 0.25 (≈ 0.379 µM) | 0.25 (≈ 0.379 µM) | 1.88 | 1.26 | 0.125 (≈ 0.189 µM) | 0.25 (≈ 0.379 µM) | 0.125 (≈ 0.189 µM) | 0.0625 (≈ 0.0947 µM) | 7730 | 21.2 | 0.125 (≈ 0.189 µM) | 1680 (≈ 2550 µM) | 0.0075 (≈ 0.0114 µM) | 35 | 0.0625 (≈ 0.0947 µM) | 0.125 (≈ 0.189 µM) | 2710 | 0.0075 (≈ 0.0114 µM) | 0.25 (≈ 0.379 µM) | 712 | half-life [12]: 4.18 h; solubility [14]: BLD |
| CC(C)Cn1ncn(-c2ccc(N3CCN(c4ccc(OC[C@H]5CO[C@](Cn6cncn6)(c6ccc(F)cc6F)O5)cc4)CC3)nc2)c1=O | 0.5 (≈ 0.742 µM) | 0.25 (≈ 0.371 µM) | 2 | 2.18 | 0.0625 (≈ 0.0928 µM) | 0.25 (≈ 0.371 µM) | 0.0625 (≈ 0.0928 µM) | 0.0625 (≈ 0.0928 µM) |  |  | 0.125 (≈ 0.186 µM) | 2330 (≈ 3460 µM) | 0.03 (≈ 0.0445 µM) | 21.7 | 0.0625 (≈ 0.0928 µM) | 0.125 (≈ 0.186 µM) | 1610 | 0.03 (≈ 0.0445 µM) | 0.5 (≈ 0.742 µM) | 392 | AUC(0-t) [23]: 3710 ng·h/mL; half-life [24]: 1.43 h; clearance [25]: 23.5 mL/min/kg |
| CC(C)n1ncn(-c2ccc(N3CCN(c4ccc(OC[C@H]5CO[C@](Cn6cncn6)(c6ccc(F)cc6F)O5)cc4)CC3)cn2)c1=O | 0.25 (≈ 0.379 µM) | 0.125 (≈ 0.189 µM) | 3 | 3.45 | 0.125 (≈ 0.189 µM) | 0.125 (≈ 0.189 µM) | 0.125 (≈ 0.189 µM) | 0.0625 (≈ 0.0947 µM) |  |  | 0.25 (≈ 0.379 µM) | 320 (≈ 485 µM) | 0.0075 (≈ 0.0114 µM) |  | 0.0625 (≈ 0.0947 µM) | 0.25 (≈ 0.379 µM) | 1220 | 0.0075 (≈ 0.0114 µM) | 0.25 (≈ 0.379 µM) | 159 |  |
| CC(CO)Cn1ncn(-c2ccc(N3CCN(c4ccc(OC[C@H]5CO[C@](Cn6cncn6)(c6ccc(F)cc6F)O5)cc4)CC3)cn2)c1=O (stereo partly specified) | 0.03 (≈ 0.0435 µM) | 0.5 (≈ 0.725 µM) |  |  | 0.125 (≈ 0.181 µM) | 0.5 (≈ 0.725 µM) | 0.125 (≈ 0.181 µM) | < 0.0156 |  |  | < 0.0156 |  | < 0.0156 |  | < 0.0156 | < 0.0156 |  | < 0.0156 | 0.03 (≈ 0.0435 µM) |  |  |
| CC(C)(CO)Cn1ncn(-c2ccc(N3CCN(c4ccc(OC[C@H]5CO[C@](Cn6cncn6)(c6ccc(F)cc6F)O5)cc4)CC3)cn2)c1=O | < 0.0156 | 0.03 (≈ 0.0426 µM) | 3 | 3.41 | < 0.0156 | 0.03 (≈ 0.0426 µM) | < 0.0156 | < 0.0156 |  |  | < 0.0156 | 190 (≈ 270 µM) | 0.0156 (≈ 0.0222 µM) | 42.2 | < 0.0156 | < 0.0156 | 1900 | 0.0156 (≈ 0.0222 µM) | < 0.0156 | 297 | AUC(0-t) [26]: 1120 ng·h/mL; clearance [27]: 36.7 mL/min/kg; half-life [28]: 2.3 h; Activity [29]: Non-toxic; LD50 at 240 h [30]: 278 mg/kg |
| CCC(C)n1ncn(-c2ccc(N3CCN(c4ccc(OCC5COC(Cn6cncn6)(c6ccc(Cl)cc6Cl)O5)cc4)CC3)cc2)c1=O (stereo unspecified) [ITRACONAZOLE] | 1 (≈ 1.42 µM) | 0.25 (≈ 0.354 µM) | 3 | 2.57 | 0.125 (≈ 0.177 µM) | 0.25 (≈ 0.354 µM) | 0.125 (≈ 0.177 µM) | 0.0625 (≈ 0.0886 µM) | 343 | 322 | 0.25 (≈ 0.354 µM) |  | 0.125 (≈ 0.177 µM) | 8 | 0.0625 (≈ 0.0886 µM) | 0.25 (≈ 0.354 µM) | 27.5 | 0.125 (≈ 0.177 µM) | 1 (≈ 1.42 µM) | 6.28 | half-life [12]: 22 h; solubility ([13]; buffer): 16 µg/mL (≈ 22.7 µM) |
